Converted amounts (≈) assume the structure as drawn. The source made the active and inactive calls. The calls are words filed in the database; no cut-off is given here.
What was measured:
Klebsiella pneumoniae = test: Antibacterial activity against Klebsiella pneumoniae 7117 assessed as inhibition of bacterial growth incubated for 24 hrs by CLSI based method; assay type: functional
Procedure, shortened: (§1)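 Broth microdilution per CLSI. Equal volume of twofold serial compound dilutions added. Incubated stationary at 37 °C for 24 h. MIC taken as lowest concentration giving complete inhibition of visible growth. Oxacillin control for Gram-positives, ceftriaxone for Gram-negatives.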

Enterococcus faecalis [1] = test: Antibacterial activity against Enterococcus faecalis DHMC #1 assessed as inhibition of bacterial growth incubated for 24 hrs by CLSI based method; assay type: functional; procedure, shortened: as §1
Staphylococcus aureus [2] = test: Antibacterial activity against methicillin-resistant Staphylococcus aureus COL assessed as inhibition of bacterial growth incubated for 24 hrs by CLSI based method; assay type: functional; procedure, shortened: as §1
Escherichia coli = test: Antibacterial activity against Escherichia coli DHMC-1 assessed as inhibition of bacterial growth incubated for 24 hrs by CLSI based method; assay type: functional; procedure, shortened: as §1
Candida albicans = test: Antifungal activity against Candida albicans SC5314 assessed as inhibition of bacterial growth incubated for 24 hrs by CLSI based method; assay type: functional
Procedure, shortened: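 Broth microdilution per CLSI. It is mixed 1:1 with twofold serial compound dilutions and incubated stationary at 35 °C for 24 h. MIC is read as the lowest concentration with no observable growth.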

[3] = Cmax in CD-1 mouse at 10 mg/kg, po administered as single dose and measured for 24 hrs by LC-MS/MS analysis; assay type: ADME, organism-based; parameters: time 24 hrs, dose 10 mg/kg, route po; settings: in vivo
Enterococcus faecium [4] = test: Antibacterial activity against Enterococcus faecium DHMC #1 assessed as inhibition of bacterial growth incubated for 24 hrs by CLSI based method; assay type: functional; procedure, shortened: as §1
[5] = system: Staphylococcus epidermidis; test: Antibacterial activity against Staphylococcus epidermidis NIF104003 assessed as inhibition of bacterial growth incubated for 24 hrs by CLSI based method; assay type: functional; procedure, shortened: as §1
[6] = Oral bioavailability in CD-1 mouse at 10 mg/kg administered as single dose and measured for 24 hrs by LC-MS/MS analysis; assay type: ADME, organism-based; settings: in vivo
Procedure, shortened: (§2)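 Six-week-old female CD-1 mice (n = 3 per route). Dosing: single 0.5 mg/kg i.v. in 5% DMA/95% (4% Cremophor EL), or 10 mg/kg oral gavage in 5% DMA/60% PEG 300/35% D5W. Tail-vein blood is collected to 24 h into K2EDTA, and plasma is analysed by LC-MS/MS. Parameters come from noncompartmental analysis.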

Staphylococcus aureus [7] = test: Antibacterial activity against community-associated methicillin-resistant Staphylococcus aureus USA300 FPR3757 assessed as inhibition of bacterial growth incubated for 24 hrs by CLSI based method; assay type: functional
Procedure, shortened: (§3)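 It was mixed 1:1 with twofold serial compound dilutions and incubated stationary at 37 °C for 24 h. MIC was the lowest concentration giving complete inhibition of observable growth, with an oxacillin control.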

Enterococcus faecium [8] = test: Antibacterial activity against Enterococcus faecium ATCC19579 assessed as inhibition of bacterial growth incubated for 24 hrs by CLSI based method; assay type: functional; procedure, shortened: as §1
[9] = AUC (0 to 24 hrs) in CD-1 mouse at 10 mg/kg, po administered as single dose and measured for 24 hrs by LC-MS/MS analysis; assay type: ADME, organism-based; parameters: time 24 hrs, dose 10 mg/kg, route po; settings: in vivo
[10] = Half life in CD-1 mouse at 0.5 mg/kg, iv administered as single dose and measured for 24 hrs by LC-MS/MS analysis; assay type: ADME, organism-based; settings: in vivo; procedure, shortened: as §2
Staphylococcus aureus [11] = test: Antibacterial activity against methicillin resistant Staphylococcus aureus FPR3757 assessed as inhibition of bacterial growth incubated for 24 hrs by CLSI based method; assay type: functional; settings: read-out: MIC100; procedure, shortened: as §3
Vero [12] = test: Cytotoxicity against African green monkey Vero cells assessed as increase in LDH release at 0.47 to 30 uM incubated for 24 hrs; assay type: toxicity, cell-based; settings: chlorocebus sabaeus, dose 0.47-30 µM
Procedure, shortened: (§4)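 Confluent Vero cells (maintained in RPMI 1640 + 10% FBS, 37 °C, 5% CO2) exposed to compound at 0.47–30 μM (twofold dilutions) in serum-free medium for 24 h at 37 °C. LDH in supernatant is measured colorimetrically at 490 nm and expressed as percent of 2% detergent positive control.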

[13] = system: Staphylococcus epidermidis; test: Antibacterial activity against Staphylococcus epidermidis NIF104008 assessed as inhibition of bacterial growth incubated for 24 hrs by CLSI based method; assay type: functional; procedure, shortened: as §1
[14] = Protein binding in human plasma at […] incubated for 4 hrs under shaking condition by LC-MS/MS based equilibrium dialysis method; assay type: ADME, cell-free
Procedure, shortened: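 Rapid equilibrium dialysis (8k MWCO). Compound is spiked into human plasma at 10 μg/mL and dialysed against DPBS pH 7.4 with shaking for 4 h at 37 °C. Matrices are matched, proteins precipitated with methanol containing internal standard, and both chambers quantified by LC-MS/MS against a calibration curve. Percent free and bound are calculated from chamber concentrations.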

Vero [15] = test: Cytotoxicity against African green monkey Vero cells assessed as increase in LDH release at 30 uM incubated for 24 hrs relative to control; assay type: toxicity, cell-based; settings: chlorocebus sabaeus; procedure, shortened: as §4
Cell membrane [16] = test: Induction of cell membrane damage in Staphylococcus aureus USA300 assessed as mesosome-like membrane inclusions at 1 times MIC measured after 1 hrs by TEM analysis
Procedure, shortened: (§5)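 Fixed in glutaraldehyde/paraformaldehyde in cacodylate pH 7.4, post-fixed with osmium tetroxide, stained with uranyl acetate, resin-embedded, thin-sectioned and imaged by TEM.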

[17] = AUC (0 to 24 hrs) in CD-1 mouse at 0.5 mg/kg, iv administered as single dose and measured for 24 hrs by LC-MS/MS analysis; assay type: ADME, organism-based; parameters: time 24 hrs, dose 0.5 mg/kg, route iv; settings: in vivo
Procedure, shortened: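 Six-week-old female CD-1 mice (20–25 g; n = 3) received one intravenous injection at 0.5 mg/kg in 5% DMA:95% (4% Cremophor EL). […] Plasma was stored at −80 °C and quantified by LC-MS/MS. AUC came from noncompartmental analysis, reported as mean ± SD.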

[18] = Cytotoxicity against sheep erythrocytes assessed as reduction in cell viability; assay type: toxicity, cell-based, Ovis aries, Erythrocyte
Procedure, shortened: (§6)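 4% sheep erythrocytes mixed 1:1 with twofold serial compound dilutions in PBS, incubated stationary 1 h at 37 °C, then centrifuged at 500g for 5 min. Supernatant A540 is measured and percent hemolysis is calculated relative to DMSO vehicle (0%) and Triton X-100 (100%). Triplicate, mean ± SD.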

Cell membrane [19] = test: Induction of cell membrane damage in Staphylococcus aureus USA300 assessed as cross-wall-septum formation with reduced splitting at 1 times MIC measured after 10 mins by TEM analysis; assay type: subcellular
Staphylococcus aureus [20] = test: Antibacterial activity against methicillin-resistant Staphylococcus aureus MW2 assessed as inhibition of bacterial growth incubated for 24 hrs by CLSI based method; assay type: functional; procedure, shortened: as §1
Enterococcus faecalis [21] = test: Antibacterial activity against Enterococcus faecalis ATCC700802 assessed as inhibition of bacterial growth incubated for 24 hrs by CLSI based method; assay type: functional; procedure, shortened: as §1
Staphylococcus aureus [22] = test: Antibacterial activity against methicillin-resistant Staphylococcus aureus N315 assessed as inhibition of bacterial growth incubated for 24 hrs by CLSI based method; assay type: functional; procedure, shortened: as §1
Staphylococcus aureus [23] = test: microbe, parasite or virus in culture; settings: USA300 FPR3757, 24 h
Enterobacter cloacae = test: Antibacterial activity against Enterobacter cloacae ND-21 assessed as inhibition of bacterial growth incubated for 24 hrs by CLSI based method; assay type: functional; procedure, shortened: as §1
[24] = Volume of distribution in CD-1 mouse at 0.5 mg/kg, iv administered as single dose and measured for 24 hrs by LC-MS/MS analysis; assay type: ADME, organism-based; settings: in vivo; procedure, shortened: as §2
Staphylococcus aureus [25] = test: Antibacterial activity against methicillin resistant Staphylococcus aureus FPR3757 assessed as inhibition of bacterial growth incubated for 24 hrs in presence of 10% mouse serum by CLSI based method; assay type: functional
Procedure, shortened: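 CLSI broth microdilution against MRSA FPR3757 (USA300) in Mueller–Hinton broth supplemented with 10% serum (fetal bovine or mouse). Inoculum 10⁶ CFU/mL with twofold serial compound dilutions, stationary incubation at 37 °C for 24 h. MIC read as lowest concentration with complete inhibition of visible growth.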

Staphylococcus aureus [26] = test: Antibacterial activity against methicillin-resistant Staphylococcus aureus NRS71 assessed as inhibition of bacterial growth incubated for 24 hrs by CLSI based method; assay type: functional; procedure, shortened: as §1
Cell membrane [27] = test: Induction of cell membrane damage in Staphylococcus aureus USA300 assessed as bulging of the septum at 1 times MIC measured after 1 hrs by TEM analysis; procedure, shortened: as §5
Cell membrane [28] = test: Induction of cell membrane damage in Staphylococcus aureus USA300 assessed as membrane wrinkling at 1 times MIC measured after 1 hrs by TEM analysis; procedure, shortened: as §5
[29] = Kinetic aqueous solubility of the compound in DPBS at pH 7.4 at 100 ug/ml measured after 6 hrs by LC-MS/MS analysis; assay type: physicochemical; settings: buffer, pH 7.4, 6 h, dose 100 µg/ml
Erythrocyte = test: Hemolytic activity in sheep erythrocytes at 32 ug/ml incubated for 1 hr; assay type: toxicity, cell-based, Ovis aries; settings: dose 32 µg/ml; procedure, shortened: as §6
Staphylococcus aureus [30] = test: Antibacterial activity against methicillin resistant Staphylococcus aureus assessed as inhibition of bacterial growth incubated for 15 hrs by CLSI based broth microdilution method; assay type: functional

In the case of O=c1cc(C(F)(F)F)[nH]c2cc(C(F)(F)F)cc(Nc3ccc(C(F)(F)F)cn3)c12, the MIC (Klebsiella pneumoniae) was > 128 µg/mL, the MIC (Enterococcus faecalis [1]) was 2 µg/mL (≈ 4.53 µM) and the MIC (Staphylococcus aureus [2]) was < 0.06 µg/mL. The MIC (Escherichia coli) was > 128 µg/mL, the MIC (Candida albicans) was 256 µg/mL (≈ 580 µM) and the Cmax [3] was 3100 ng/mL. For the same compound, the MIC (Enterococcus faecium [4]) was 2 µg/mL (≈ 4.53 µM), the MIC [5] was < 0.06 µg/mL and the F [6] was 51.6%. The MIC (Staphylococcus aureus [7]) was 0.0625 µg/mL (≈ 0.142 µM), the MIC (Enterococcus faecium [8]) was < 0.06 µg/mL and the AUC [9] was 43300 ng·h/mL. For the same compound, the t1/2 [10] was 1.88 h, the MIC (Staphylococcus aureus [11]) was < 0.0625 µg/mL and the Activity (Vero [12]) was “Non-Toxic”. The MIC [13] was < 0.06 µg/mL, the PPB [14] was 99.7% and the Activity (Vero [15]) was 20%. For the same compound, the Activity (Cell membrane [16]) was “Active”, the AUC [17] was 4200 ng·h/mL and the CC50 [18] was > 32 µg/mL. For the same compound, the Activity (Cell membrane [19]) was “Active”, the MIC (Staphylococcus aureus [20]) was < 0.06 µg/mL and the MIC (Enterococcus faecalis [21]) was 2 µg/mL (≈ 4.53 µM). For the same compound, the MIC (Staphylococcus aureus [22]) was < 0.06 µg/mL, the MBC (Staphylococcus aureus [23]) was 2 µg/mL (≈ 4.53 µM) and the MIC (Enterobacter cloacae) was > 128 µg/mL. The Vd [24] was 0.322 L/kg, the MIC (Staphylococcus aureus [25]) was 4 µg/mL and the MIC (Staphylococcus aureus [26]) was < 0.06 µg/mL. The Activity (Cell membrane [27]) was “Active”, the Activity (Cell membrane [28]) was “Active” and the Kinetic_solubility [29] was 2.4 µg/mL. The Activity (Erythrocyte) was “Non-Toxic”.

Oc1cc(C(F)(F)F)nc2c(OC(F)(F)F)cccc12 showed an MIC (Staphylococcus aureus [11]) of 5 µg/mL (≈ 16.8 µM) and an MIC (Staphylococcus aureus [30]) of 8 µg/mL (≈ 26.9 µM).

Reference: ChEMBL document CHEMBL5150021, “Identification of 5-(Aryl/Heteroaryl)amino-4-quinolones as Potent Membrane-Disrupting Agents to Combat Antibiotic-Resistant Gram-Positive Bacteria” (J Med Chem, 2022)
